Assay results taken from ChEMBL document CHEMBL2203229, “Structure Activity Relationship Study of the Cleistriosides and Cleistetrosides for Antibacterial/Anticancer Activity” (ACS Med Chem Lett, 2012).
In brackets after ≈: the same amount, converted by molar mass.

How the values were obtained:
HCT-15 = assay: Growth inhibition of human HCT15 cells after 48 hrs by sulforhodamine B assay; format: functional; conditions: HCT-15, 48 h
Summary of the method: (§1)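 Cells in RPMI 1640 with 5% FBS, plated at 5,000–40,000/well and grown 24 h. Time-zero plates fixed with TCA. Five drug concentrations, 48 h at 37 °C, 5% CO₂. Fixation with TCA (10% final for adherent lines; 16% final for suspension lines), staining with 0.4% SRB, reading at 515 nm. GI50 is the concentration giving a 50% reduction in net protein increase relative to time zero.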

A549 = assay: Growth inhibition of human A549 cells after 48 hrs by sulforhodamine B assay; format: functional; conditions: A549, 48 h; summary of the method: as §1
MCF7 = assay: Growth inhibition of human MCF7 cells after 48 hrs by sulforhodamine B assay; format: functional; conditions: MCF7, 48 h; summary of the method: as §1
NCI-H460 [1] = assay: Growth inhibition of human NCI-H460 cells after 48 hrs by sulforhodamine B assay; format: functional; conditions: NCI-H460, 48 h; summary of the method: as §1
DU-145 = assay: Growth inhibition of human DU145 cells after 48 hrs by sulforhodamine B assay; format: functional; conditions: DU-145, 48 h; summary of the method: as §1
SF-539 = assay: Growth inhibition of human SF539 cells after 48 hrs by sulforhodamine B assay; format: functional; conditions: SF-539, 48 h; summary of the method: as §1
SNB-75 = assay: Growth inhibition of human SNB75 cells after 48 hrs by sulforhodamine B assay; format: functional; conditions: SNB-75, 48 h; summary of the method: as §1
PC-3 = assay: Growth inhibition of human PC3 cells after 48 hrs by sulforhodamine B assay; format: functional; conditions: PC-3, 48 h; summary of the method: as §1
BT-549 = assay: Growth inhibition of human BT549 cells after 48 hrs by sulforhodamine B assay; format: functional; conditions: BT-549, 48 h; summary of the method: as §1
Escherichia coli [2] = assay: Antibacterial activity against Escherichia coli K-12 MG1655 assessed as growth inhibition after 16 hrs by broth dilution method; format: functional; conditions: K-12 substr. MG1655, 16 h
Summary of the method: (§2)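 Strains grown overnight in LB, diluted 10-fold, shaken at 37 °C for 45 min–1 h (~10⁸ CFU/mL), then diluted ~1000-fold to ~10⁵ CFU/mL. Broth dilution in LB: 20 mM DMSO stocks, 1:2 serial dilutions giving seven concentrations, inoculum added 1:1. OD600 read with shaking.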

SR = assay: Growth inhibition of human SR cells after 48 hrs by sulforhodamine B assay; format: functional; summary of the method: as §1
[3] = Antibacterial activity against Bacillus subtilis JH642 containing trpC2 pheA1 assessed as growth inhibition after 16 hrs by broth dilution method; format: functional, Bacillus subtilis subsp. subtilis str. JH642; summary of the method: as §2
NCI-H460 [4] = assay: Cytotoxicity against human NCI-H460 cells assessed as inhibition of cell viability by MTT assay; format: functional, cell-based
Summary of the method: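 NCI-H460 cells in RPMI 1640 with 10% FBS and 2 mM glutamine at 37 °C, 5% CO₂. Seeded at 10,000 cells/well for 12 h, then dosed in 1% FBS medium (DMSO below 0.1% final). MTT (10 µL of 5 mg/mL) for 4 h, formazan dissolved in DMSO for 45 min, absorbance at 562 nm. Triplicate wells, at least three runs (N = 9).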

Escherichia coli [5] = assay: Antibacterial activity against Escherichia coli K-12 BAS901 harboring genetically modified imp-4213, zab4292::Tn5 assessed as growth inhibition after 16 hrs by broth dilution method; format: functional; conditions: K-12 BAS901, 16 h
Summary of the method: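 Kanamycin-resistant strain grown overnight in LB with kanamycin 50 µg/mL, diluted 10-fold, then shaken at 37 °C for 45 min–1 h (~10⁸ CFU/mL). Diluted ~1000-fold to 10⁵ CFU/mL in LB. DMSO stocks (20 mM) prepared as 4X working solutions in LB. Seven 1:2 serial dilutions mixed with equal-volume inoculum. OD600 read with shaking.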

MDA-MB-435 = assay: Growth inhibition of human MDA-MB-435 cells after 48 hrs by sulforhodamine B assay; format: functional; conditions: MDA-MB-435, 48 h; summary of the method: as §1
HT-29 = assay: Growth inhibition of human HT-29 cells after 48 hrs by sulforhodamine B assay; format: functional; conditions: HT-29, 48 h; summary of the method: as §1
RPMI-8226 = assay: Growth inhibition of human RPMI8226 cells after 48 hrs by sulforhodamine B assay; format: functional; conditions: RPMI-8226, 48 h; summary of the method: as §1
[6] = Growth inhibition of human NCI-ADR-RES cells after 48 hrs by sulforhodamine B assay; format: functional; summary of the method: as §1
CAKI-1 = assay: Growth inhibition of human CAKI-1 cells after 48 hrs by sulforhodamine B assay; format: functional; conditions: CAKI-1, 48 h; summary of the method: as §1
OVCAR-3 = assay: Growth inhibition of human OVCAR3 cells after 48 hrs by sulforhodamine B assay; format: functional; conditions: OVCAR-3, 48 h; summary of the method: as §1
A498 = assay: Growth inhibition of human A498 cells after 48 hrs by sulforhodamine B assay; format: functional; conditions: A498, 48 h; summary of the method: as §1
SK-MEL-5 = assay: Growth inhibition of human SK-MEL-5 cells after 48 hrs by sulforhodamine B assay; format: functional; conditions: SK-MEL-5, 48 h; summary of the method: as §1

| Structure (SMILES) | GI50 (HCT-15) [nM] | GI50 (A549) [nM] | GI50 (MCF7) [nM] | GI50 (NCI-H460 [1]) [nM] | GI50 (DU-145) [nM] | GI50 (SF-539) [nM] | GI50 (SNB-75) [nM] | GI50 (PC-3) [nM] | GI50 (BT-549) [nM] | MIC (Escherichia coli [2]) [µM] | GI50 (SR) [nM] | MIC [3] [µM] | IC50 (NCI-H460 [4]) [nM] | MIC (Escherichia coli [5]) [µM] | GI50 (MDA-MB-435) [nM] | GI50 (HT-29) [nM] | GI50 (RPMI-8226) [nM] | GI50 [6] [nM] | GI50 (CAKI-1) [nM] | GI50 (OVCAR-3) [nM] | other results |
| --- | --- | --- | --- | --- | --- | --- | --- | --- | --- | --- | --- | --- | --- | --- | --- | --- | --- | --- | --- | --- | --- |
| CCCCCCCCCCCCO[C@@H]1O[C@@H](C)[C@H](O[C@@H]2O[C@@H](C)[C@H](OC(C)=O)[C@@H](O[C@@H]3O[C@@H](C)[C@H](OC(C)=O)[C@@H](O[C@@H]4O[C@@H](C)[C@H](OC(C)=O)[C@@H](O)[C@H]4OC(C)=O)[C@H]3OC(C)=O)[C@H]2O)[C@@H](O)[C@H]1O | 1010 | 1180 | 870 | 940 | 800 | 830 | 500 | 820 | 940 | > 64 | 860 | 4 (≈ 3.92 µg/mL) | 7500 | > 64 | 830 | 970 | 960 | 3380 | 1420 | 770 | GI50 (A498): 730 nM; GI50 (SK-MEL-5): 740 nM |
| CCCCCCCCCCCCO[C@@H]1O[C@@H](C)[C@H](O[C@@H]2O[C@@H](C)[C@H](OC(C)=O)[C@@H](O[C@@H]3O[C@@H](C)[C@H](OC(C)=O)[C@@H](O)[C@H]3OC(C)=O)[C@H]2O)[C@@H](O)[C@H]1O | 8390 | 6690 | 4840 | 6320 | 7940 | 7110 | 3420 | 2370 | 7900 | > 64 | 3200 | 32 (≈ 24 µg/mL) | 90900 | > 64 | 7680 | 4350 | 4120 | 9290 | 8780 | 5910 | GI50 (A498): 6730 nM; GI50 (SK-MEL-5): 6210 nM |
| CCCCCCCCCCCCO[C@@H]1O[C@@H](C)[C@H](O[C@@H]2O[C@@H](C)[C@H](OC(C)=O)[C@@H](O[C@@H]3O[C@@H](C)[C@H](OC(C)=O)[C@@H](O[C@@H]4O[C@@H](C)[C@H](O)[C@@H](O)[C@H]4OC(C)=O)[C@H]3OC(C)=O)[C@H]2O)[C@@H](O)[C@H]1O | 8330 | 8180 | 5290 | 8430 | 7470 | 7170 | 2180 | 6550 | 8390 | > 64 | 3830 | 8 (≈ 7.51 µg/mL) | 12800 | > 64 | 7250 | 8130 | 2840 | 8900 | 9240 | 6070 | GI50 (A498): 5640 nM; GI50 (SK-MEL-5): 6270 nM |
| CCCCCCCCCCCCO[C@@H]1O[C@@H](C)[C@H](O[C@@H]2O[C@@H](C)[C@H](OC(C)=O)[C@@H](O[C@@H]3O[C@@H](C)[C@H](O)[C@@H](O[C@@H]4O[C@@H](C)[C@H](OC(C)=O)[C@@H](OC(C)=O)[C@H]4OC(C)=O)[C@H]3OC(C)=O)[C@H]2O)[C@@H](O)[C@H]1O | 1520 | 970 | 940 | 960 | 790 | 910 | 620 | 750 | 880 | > 64 | 850 | > 64 | 9800 | > 64 | 840 | 910 | 920 | 2240 | 600 | 800 | GI50 (A498): 20 nM; GI50 (SK-MEL-5): 820 nM |
| CCCCCCCCCCCCO[C@@H]1O[C@@H](C)[C@H](O[C@@H]2O[C@@H](C)[C@H](OC(C)=O)[C@@H](O[C@@H]3O[C@@H](C)[C@H](OC(C)=O)[C@@H](O[C@@H]4O[C@@H](C)[C@H](OC(C)=O)[C@@H](OC(C)=O)[C@H]4OC(C)=O)[C@H]3OC(C)=O)[C@H]2O)[C@@H](O)[C@H]1O | 820 | 800 | 890 | 930 | 800 | 800 | 540 | 710 | 1050 | > 64 | 920 | > 64 | 16400 | > 64 | 880 | 910 | 1040 | 920 | 860 | 840 | GI50 (A498): 670 nM; GI50 (SK-MEL-5): 760 nM |
| CCCCCCCCCCCCO[C@@H]1O[C@@H](C)[C@H](O[C@@H]2O[C@@H](C)[C@H](OC(C)=O)[C@@H](O[C@@H]3O[C@@H](C)[C@H](O)[C@@H](OC(C)=O)[C@H]3OC(C)=O)[C@H]2O)[C@@H](O)[C@H]1O | 7380 | 2080 | 1620 | 1540 | 2480 | 3100 | 900 | 890 | 4540 | > 64 | 1200 | 8 (≈ 6.01 µg/mL) | 12500 | 32 (≈ 24 µg/mL) | 1490 | 1210 | 1000 | 7920 | 6570 | 1490 | GI50 (A498): 5130 nM; GI50 (SK-MEL-5): 1230 nM |
